Assay results reported in article PMC10407542 (The Innovation, 2023).

Assays:
S. aureus biofilm = assay: Activity against mature S. aureus biofilm; type: cell-based, Staphylococcus aureus; conditions: treatment for 8 h
[1] = test system: S.aureus infected skin wound; assay: In vivo anti-infection study, S.aureus infected full-thickness wound model; design: species or system rat; conditions: SD rats, early stages, n = 5
Procedure, shortened: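 Rats bearing S. aureus-infected skin wounds were given PBS (control) or test compound. Wound beds were inspected visually for yellow pus in the early stages. Infection was confirmed by agar plate counts of tissue exudate from wound sites on day 3. Wound healing and wound size were followed over time. Mean ± SD, n = 5.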

N3-Arg-Trp-Arg-Trp-Arg-Trp-NH2 [AMP]
minimum eradication biofilm concentration (S. aureus biofilm): 1,280 μmol L^−1 | pyogenic infection (yellow pus) on the infected wound bed [1]: not observed
